Seven molecules from ChEMBL document CHEMBL1126988, “Quinolone antibacterials containing the new 7-[3-(1-aminoethyl)-1- pyrrolidinyl] side chain: the effects of the 1-aminoethyl moiety and its stereochemical configurations on potency and in vivo efficacy” (J Med Chem, 1993) can be followed below.

What all share (format): functional
One assay concerns Pseudomonas aeruginosa. The assay can be described thus: Minimum inhibitory concentration was evaluated in vitro against Pseudomonas aeruginosa UI-18. To be noted: Pseudomonas aeruginosa; read-out: MIC. The method, boiled down: (§1)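 Standard microtitration broth assay against a panel of 10 Gram-positive and Gram-negative organisms. MIC read in µg/mL and averaged over multiple experiments.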

The subject of the next assay is Streptococcus pneumoniae. The assay can be described thus: Minimum inhibitory concentration was evaluated in vitro against Streptococcus pneumoniae SV-1. The method in brief:
as §1

In assay [1] the test system is Escherichia coli. As to the kind of experiment: Antibacterial activity against Escherichia coli Vogel after oral administration in mouse. To be noted: for ED50: Escherichia coli, po, read-out: PD50.
In assay [2] the test system is Escherichia coli. As to the kind of experiment: Antibacterial activity against Escherichia coli Vogel after subcutaneous administration in mouse. To be noted: Escherichia coli, sc; read-out: PD50.
Assay [3] concerns Streptococcus pyogenes. The assay can be described thus: Antibacterial activity measured as mouse protection against Streptococcus pyogenes C 203 after subcutaneous administration. To be noted: Streptococcus pyogenes, C 203, sc; read-out: PD50.
In another assay the test system is Enterobacter cloacae. As to the kind of experiment: Minimum inhibitory concentration in vitro against Enterobacter cloacae MA 2646. To be noted: Enterobacter cloacae; read-out: MIC.
For assay [4], the system named is Streptococcus pyogenes. As to the kind of experiment: Minimum inhibitory concentration was evaluated in vitro against Streptococcus pyogenes C 203. The method, boiled down:
as §1

In a further assay the test system is Providencia rettgeri. The assay can be described thus: Minimum inhibitory concentration was evaluated in vitro against Providencia rettgeri M1771. To be noted: Providencia rettgeri; read-out: MIC. The method, boiled down:
as §1

The test system of assay [5] is Streptococcus pyogenes. The assay can be described thus: Compounds were evaluated in vivo for antibacterial activity for mouse protection against Streptococcus pyogenes C 203 after oral administration. To be noted: Streptococcus pyogenes, C 203, po; read-out: PD50.
The test system of assay [6] is Staphylococcus aureus. As to the kind of experiment: Minimum inhibitory concentration was evaluated in vitro against Staphylococcus aureus H 228. The method, boiled down: as §1
Another assay deals with Klebsiella pneumoniae. The assay can be described thus: Minimum inhibitory concentration was evaluated in vitro against Klebsiella pneumoniae MGH2. To be noted: Klebsiella pneumoniae; read-out: MIC. The method in brief: as §1
The next assay has as its system Enterococcus faecalis. As to the kind of experiment: Minimum inhibitory concentration was evaluated in vitro against Enterococcus faecalis MGH-2. The method, boiled down:
as §1

Assay [7] relates to Escherichia coli. As to the kind of experiment: Antibacterial activity in vitro against Escherichia coli Vogel. To be noted: Escherichia coli; read-out: MIC. The method, boiled down: as §1
The test system of assay [8] is Staphylococcus aureus. The assay can be described thus: Minimum inhibitory concentration was evaluated in vitro against Staphylococcus aureus UC 76. The method, boiled down:
as §1

Where [9] appears, read: Streptococcus pneumoniae, read-out: MIC.
Where [10] appears, read: Streptococcus pyogenes, read-out: MIC.
The mark [11] stands for this setting: Staphylococcus aureus, read-out: MIC.
[12] abbreviates: Enterococcus faecalis, read-out: MIC.

≈ marks a conversion by molar mass, not a printed value.

For orientation: MIC means the least concentration at which growth counts as inhibited.

On to `CC1(CN)CCN(c2c(F)c(N)c3c(=O)c(C(=O)O)cn(C4CC4)c3c2F)C1` (stereo not drawn), for which the MIC came out at 0.8 µg/mL (≈ 2.04 µM) in the assay with Pseudomonas aeruginosa; 0.003 µg/mL (≈ 0.00765 µM) in the assay on Streptococcus pneumoniae (setting [9]); 0.1 µg/mL (≈ 0.255 µM) with Enterobacter cloacae; 0.013 µg/mL (≈ 0.0331 µM) with Streptococcus pyogenes [4] (setting [10]); 0.2 µg/mL (≈ 0.51 µM) in the assay with Providencia rettgeri; 0.013 µg/mL (≈ 0.0331 µM) in the assay with Staphylococcus aureus [6] (setting [11]). Further, the MIC in the assay with Klebsiella pneumoniae worked out at 0.1 µg/mL (≈ 0.255 µM); in the assay with Enterococcus faecalis (setting [12]) it was 0.025 µg/mL (≈ 0.0637 µM); in the assay on Escherichia coli [7] it was 0.2 µg/mL (≈ 0.51 µM); in the assay with Staphylococcus aureus [8] (setting [11]) it was 0.003 µg/mL (≈ 0.00765 µM). Also, the PD50 in the assay with Escherichia coli [1] came to 9 mg/kg. In addition, the values for the ED50 with Escherichia coli [2], in the assay on Streptococcus pyogenes [3] and in the assay with Streptococcus pyogenes [5] were 1 mg/kg, 1 mg/kg and 8 mg/kg, respectively.
For `NCC1CCN(c2c(F)c(N)c3c(=O)c(C(=O)O)cn(C4CC4)c3c2F)C1` (stereo not drawn), the minimal inhibitory concentration (MIC) in the assay with Pseudomonas aeruginosa is 0.1 µg/mL (≈ 0.264 µM); in the assay on Streptococcus pneumoniae (setting [9]) it was 0.003 µg/mL (≈ 0.00793 µM); with Enterobacter cloacae, 0.025 µg/mL (≈ 0.0661 µM); in the assay with Streptococcus pyogenes [4] (setting [10]) it was 0.003 µg/mL (≈ 0.00793 µM); in the assay on Providencia rettgeri it was 0.05 µg/mL (≈ 0.132 µM); in the assay on Staphylococcus aureus [6] (setting [11]), 0.006 µg/mL (≈ 0.0159 µM). In addition, the MIC in the assay on Klebsiella pneumoniae was found to be 0.025 µg/mL (≈ 0.0661 µM); in the assay with Enterococcus faecalis (setting [12]), 0.013 µg/mL (≈ 0.0344 µM); in the assay on Escherichia coli [7], 0.013 µg/mL (≈ 0.0344 µM); in the assay on Staphylococcus aureus [8] (setting [11]) it was 0.003 µg/mL (≈ 0.00793 µM). In addition, the ED50 in the assay with Escherichia coli [1] was found to be 12 mg/kg; in the assay with Escherichia coli [2], 1 mg/kg; in the assay on Streptococcus pyogenes [3], 0.6 mg/kg; in the assay on Streptococcus pyogenes [5], 11 mg/kg.
Regarding `CC(N)C1CCN(c2c(F)cc3c(=O)c(C(=O)O)cn(C4CC4)c3c2F)C1` (racemic), the MIC with Pseudomonas aeruginosa was 0.4 µg/mL (≈ 1.06 µM); in the assay on Streptococcus pneumoniae (setting [9]), 0.006 µg/mL (≈ 0.0159 µM); in the assay with Enterobacter cloacae, 0.013 µg/mL (≈ 0.0344 µM); in the assay with Streptococcus pyogenes [4] (setting [10]) it was 0.006 µg/mL (≈ 0.0159 µM); with Providencia rettgeri, 0.025 µg/mL (≈ 0.0662 µM); in the assay with Staphylococcus aureus [6] (setting [11]) it was 0.013 µg/mL (≈ 0.0344 µM). In addition, the MIC in the assay with Klebsiella pneumoniae is 0.013 µg/mL (≈ 0.0344 µM); in the assay with Enterococcus faecalis (setting [12]), 0.006 µg/mL (≈ 0.0159 µM); with Escherichia coli [7] it was 0.013 µg/mL (≈ 0.0344 µM); in the assay with Staphylococcus aureus [8] (setting [11]), 0.003 µg/mL (≈ 0.00795 µM). Also, the ED50 with Escherichia coli [1] turned out to be 2 mg/kg; in the assay with Escherichia coli [2], 0.3 mg/kg; in the assay with Streptococcus pyogenes [3] it was 0.1 mg/kg; in the assay on Streptococcus pyogenes [5] it was 0.4 mg/kg.
As for `CCN[C@H](C)[C@H]1CCN(c2cc3c(cc2F)c(=O)c(C(=O)O)cn3C2CC2)C1` (mixture of isomers; form 2), the MIC in the assay on Pseudomonas aeruginosa is 6.3 µg/mL; with Streptococcus pneumoniae it was 0.05 µg/mL; in the assay with Enterobacter cloacae, 0.2 µg/mL; in the assay on Streptococcus pyogenes [4], 0.05 µg/mL; with Providencia rettgeri it was 0.8 µg/mL; against Staphylococcus aureus [6], 0.1 µg/mL. Further, the minimal inhibitory concentration (MIC) in the assay with Klebsiella pneumoniae stood at 0.4 µg/mL; against Enterococcus faecalis it was 0.1 µg/mL; in the assay with Escherichia coli [7] it was 0.2 µg/mL; against Staphylococcus aureus [8], 0.025 µg/mL. The ED50 in the assay on Escherichia coli [1] was 13 mg/kg; with Escherichia coli [2] it was 2 mg/kg; in the assay on Streptococcus pyogenes [3] it was 1 mg/kg; in the assay on Streptococcus pyogenes [5], 8 mg/kg.
For the molecule `CNCC1CCN(c2nc3c(cc2F)c(=O)c(C(=O)O)cn3C2CC2)C1` (stereo not drawn), the minimum inhibitory concentration (MIC) in the assay with Pseudomonas aeruginosa worked out at 0.8 µg/mL (≈ 2.22 µM); in the assay on Streptococcus pneumoniae (setting [9]) it was 0.025 µg/mL (≈ 0.0694 µM); in the assay on Enterobacter cloacae it was 0.2 µg/mL (≈ 0.555 µM); in the assay on Streptococcus pyogenes [4] (setting [10]), 0.05 µg/mL (≈ 0.139 µM); with Providencia rettgeri, 0.4 µg/mL (≈ 1.11 µM); in the assay with Staphylococcus aureus [6] (setting [11]), 0.2 µg/mL (≈ 0.555 µM). For the same molecule, the minimal inhibitory concentration (MIC) in the assay with Klebsiella pneumoniae turned out to be 0.2 µg/mL (≈ 0.555 µM); in the assay on Enterococcus faecalis (setting [12]), 0.2 µg/mL (≈ 0.555 µM); in the assay with Escherichia coli [7], 0.1 µg/mL (≈ 0.277 µM); in the assay with Staphylococcus aureus [8] (setting [11]) it was 0.025 µg/mL (≈ 0.0694 µM). For the same molecule, the ED50 with Escherichia coli [1] came out at 3 mg/kg; with Escherichia coli [2] it was 1 mg/kg; in the assay with Streptococcus pyogenes [3] it was 7 mg/kg; in the assay on Streptococcus pyogenes [5] it was 21 mg/kg.
Take `COc1c(N2CCC(C)(CN)C2)c(F)cc2c(=O)c(C(=O)O)cn(C3CC3)c12` (stereo not drawn): the minimum inhibitory concentration (MIC) is 1.6 µg/mL (≈ 4.11 µM) in the assay with Pseudomonas aeruginosa; 0.013 µg/mL (≈ 0.0334 µM) in the assay on Streptococcus pneumoniae (setting [9]); 0.1 µg/mL (≈ 0.257 µM) with Enterobacter cloacae; 0.013 µg/mL (≈ 0.0334 µM) with Streptococcus pyogenes [4] (setting [10]); 0.4 µg/mL (≈ 1.03 µM) in the assay on Providencia rettgeri; 0.025 µg/mL (≈ 0.0642 µM) in the assay on Staphylococcus aureus [6] (setting [11]). Moreover, the MIC amounted to 0.2 µg/mL (≈ 0.514 µM) with Klebsiella pneumoniae, 0.025 µg/mL (≈ 0.0642 µM) in the assay on Enterococcus faecalis (setting [12]), 0.1 µg/mL (≈ 0.257 µM) in the assay with Escherichia coli [7] and 0.006 µg/mL (≈ 0.0154 µM) with Staphylococcus aureus [8] (setting [11]). Besides, the ED50 worked out at 18 mg/kg in the assay on Escherichia coli [1], 3 mg/kg in the assay on Escherichia coli [2], 1 mg/kg in the assay with Streptococcus pyogenes [3] and 5 mg/kg in the assay on Streptococcus pyogenes [5].
`CCNCC1CCN(c2cc3c(c(N)c2F)c(=O)c(C(=O)O)cn3C2CC2)C1` (stereo not drawn): the MIC in the assay with Pseudomonas aeruginosa was 1.6 µg/mL (≈ 4.12 µM); with Streptococcus pneumoniae (setting [9]), 0.05 µg/mL (≈ 0.129 µM); in the assay on Enterobacter cloacae, 0.1 µg/mL (≈ 0.257 µM); with Streptococcus pyogenes [4] (setting [10]), 0.1 µg/mL (≈ 0.257 µM); in the assay on Providencia rettgeri, 0.8 µg/mL (≈ 2.06 µM); in the assay with Staphylococcus aureus [6] (setting [11]) it was 0.2 µg/mL (≈ 0.515 µM). Also, the minimum inhibitory concentration (MIC) was 0.4 µg/mL (≈ 1.03 µM) in the assay on Klebsiella pneumoniae, 0.05 µg/mL (≈ 0.129 µM) with Enterococcus faecalis (setting [12]), 0.1 µg/mL (≈ 0.257 µM) in the assay on Escherichia coli [7] and 0.025 µg/mL (≈ 0.0644 µM) with Staphylococcus aureus [8] (setting [11]). The ED50 in the assay on Escherichia coli [1] is 90 mg/kg; with Escherichia coli [2] it was 3 mg/kg; in the assay with Streptococcus pyogenes [3], 11 mg/kg; with Streptococcus pyogenes [5], above 100 mg/kg.
